Laboratory results as given in ChEMBL document CHEMBL1123806, “Effects of derivatives of kahweol and cafestol on the activity of glutathione S-transferase in mice” (1987).

Experiments:
Mus musculus [1] = species: Mus musculus; experiment: Ratio is the compound /control(SH in small bowel mucosa); format: functional
Method in brief: (§1)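 Same dosing: 10 μmol po daily for 3 days in cottonseed oil/10% ethanol, vehicle controls, tissues taken 24 h after the last dose. Homogenate (phosphate pH 7.5) used at once. Ellman method: equal volume 4% sulfosalicylic acid, then supernatant plus 9 volumes of 0.1 mM DTNB in 0.1 M phosphate pH 8.0. Read spectrophotometrically. Units µmol SH/g tissue, mean ± SD; ratio = treated/control.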

[2] = target: T1, Glutathione S-transferase Mu 1 (Mus musculus) (UniProt P10649); experiment: Ratio is the compound /control(Specific activity in forestomach); format: functional, tissue-based; details: Stomach
T1 sequence (whole entry): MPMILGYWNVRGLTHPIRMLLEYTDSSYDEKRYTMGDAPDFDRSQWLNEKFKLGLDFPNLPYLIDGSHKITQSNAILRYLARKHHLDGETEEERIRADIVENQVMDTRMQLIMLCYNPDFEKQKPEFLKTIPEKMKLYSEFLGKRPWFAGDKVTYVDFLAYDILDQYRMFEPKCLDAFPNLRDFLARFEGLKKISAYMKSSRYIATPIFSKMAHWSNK
Method in brief: (§2)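 Mice (6-8 wk, groups of 4-5, semipurified diet) dosed po once daily for 3 days with 10 μmol in 0.2 mL cottonseed oil/10% ethanol. Vehicle-only controls. Killed 24 h after the last dose. Tissue homogenized in phosphate buffer pH 7.5, then spun at 100000g for 1 h to give cytosol. CDNB conjugation read at 340 nm, 30 °C, pH 6.5 phosphate, 5 mM GSH, 1 mM CDNB. Units µmol/min/mg protein, mean ± SD; ratio = treated/control.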

Mus musculus [3] = species: Mus musculus; experiment: Tissue acid-soluble sulfhydryl levels of small bowel mucosa of ICR/Ha mice; format: functional; method in brief: as §1
[4] = Ratio is the compound /control(SH level in liver); format: functional, Mus musculus; method in brief: as §1
[5] = target: T1, Glutathione S-transferase Mu 1 (Mus musculus); experiment: GST activity in the cytosols of liver of ICR/Ha mice, using 1-Chloro-2,4-dinitrobenzene as substrate; format: functional, tissue-based; method in brief: as §2
[6] = target: T1, Glutathione S-transferase Mu 1 (Mus musculus); experiment: GST activity in the cytosols of the lung of ICR/Ha mice was determined by using 1-Chloro-2,4-dinitrobenzene as the substrate; format: functional; method in brief: as §2
[7] = target: T1, Glutathione S-transferase Mu 1 (Mus musculus); experiment: Ratio is the compound /control(Specific activity in liver(GST)); format: functional, tissue-based; method in brief: as §2
Mus musculus [8] = species: Mus musculus; experiment: GST activity in the cytosols of small bowel mucosa of ICR/Ha mice was determined by using 1-Chloro-2,4-di nitrobenzene as the substrate; format: functional; method in brief: as §2
[9] = target: T1, Glutathione S-transferase Mu 1 (Mus musculus); experiment: Ratio is the compound /control(Specific activity in small bowel mucosa(GST)); format: functional; method in brief: as §2
[10] = Tissue acid-soluble sulfhydryl levels of liver of ICR/Ha mice; format: functional, Mus musculus; method in brief: as §1
[11] = target: T1, Glutathione S-transferase Mu 1 (Mus musculus); experiment: Ratio is the compound /control(Specific activity in lung); format: functional; method in brief: as §2
[12] = target: T1, Glutathione S-transferase Mu 1 (Mus musculus); experiment: GST activity in the cytosols of the forestomach of ICR/Ha mice was determined by using 1-Chloro-2,4-dinitrobenzene as the substrate; format: functional, tissue-based; details: Stomach; method in brief: as §2
[13] = Tissue acid-soluble sulfhydryl levels of liver of ICR/Ha mice.; format: functional, Mus musculus; method in brief: as §1
Mus musculus [14] = species: Mus musculus; experiment: GST activity in the cytosols of small bowel mucosa of ICR/Ha mice was determined by using 1-Chloro-2,4-dinitrobenzene as the substrate.; format: functional; method in brief: as §2
Mus musculus [15] = species: Mus musculus; experiment: Tissue acid-soluble sulfhydryl levels of small bowel mucosa of ICR/Ha mice.; format: functional; method in brief: as §1
[16] = target: T1, Glutathione S-transferase Mu 1 (Mus musculus); experiment: GST activity in the cytosols of small bowel mucosa of ICR/Ha mice was determined by using 1-Chloro-2,4-di nitrobenzene as the substrate.; format: functional; method in brief: as §2
Mus musculus [17] = species: Mus musculus; experiment: GST activity in the cytosols of small bowel mucosa of ICR/Ha mice was determined by using 1-Chloro-2,4-dinitrobenzene as the substrate; format: functional; method in brief: as §2
Mus musculus [18] = species: Mus musculus; experiment: Tissue acid-soluble sulfhydryl levels of small bowel mucosa of ICR/Ha mice. P < 0.005; format: functional; method in brief: as §1
Mus musculus [19] = species: Mus musculus; experiment: Tissue acid-soluble sulfhydryl levels of liver of ICR/Ha mice. P<0.005; format: functional; method in brief: as §1

| Ratio [2] | Specific activity (uM min-1 (mg of protein)-1) [5] | Specific activity (uM min-1 (mg of protein)-1) [6] | Ratio [7] | Ratio [9] | Ratio [11] | Specific activity (uM min-1 (mg of protein)-1) [12] | Specific activity (uM min-1 (mg of protein)-1) [16] | Compound | Ratio (Mus musculus [1]) | SH level (Mus musculus [3]) | Ratio [4] | Specific activity (Mus musculus [8]) | SH level [10] | SH level [13] | Specific activity (Mus musculus [14]) | SH level (Mus musculus [15]) | Specific activity (Mus musculus [17]) | SH level (Mus musculus [18]) | SH level (Mus musculus [19]) |
| --- | --- | --- | --- | --- | --- | --- | --- | --- | --- | --- | --- | --- | --- | --- | --- | --- | --- | --- | --- |
| 0.9 | 3.06 | 0.36 | 2.1 | 3.9 | 1.2 | 0.63 | – | C[C@@]12C=Cc3occc3C1CC[C@]13CCC(CCC12)C3 (some centres undefined) | 1.2 | 7.8 µmol/g | 1.1 | 1.18 uM min-1 (mg of protein)-1 | 9.5 µM/g | – | – | – | – | – | – |
| – | 3.24 | – | 2.74 | 7.5 | – | – | – | CC(=O)OC[C@@]1(O)C[C@@]23CC[C@@H]4c5ccoc5CC[C@@]4(C)[C@@H]2CC[C@@H]1C3 [CAFESTOL ACETATE] | 2 | – | 1.41 | – | – | 14.3 µM/g | 3 uM min-1 (mg of protein)-1 | 12 µmol/g | – | – | – |
| 1 | 2.26 | 0.27 | 1.4 | 3.6 | 1 | 0.76 | – | CC1(O)C[C@@]23CCC4c5ccoc5CC[C@@]4(C)C2CCC1C3 (some centres undefined) | 1.6 | 8.6 µmol/g | 2.1 | 1.3 uM min-1 (mg of protein)-1 | – | 16.3 µM/g | – | – | – | – | – |
| 1.4 | 2.59 | 0.24 | 1.8 | 4.5 | 0.8 | 0.92 | 1.34 | CC1(O)C[C@@]23CCC4c5ccoc5C=C[C@@]4(C)C2CCC1C3 (some centres undefined) | 1.2 | 7.7 µmol/g | 0.9 | – | 8.3 µM/g | – | – | – | – | – | – |
| 1.2 | 2.54 | 0.2 | 1.5 | 4.2 | 0.8 | 0.91 | – | C[C@@]12CCc3occc3C1CC[C@]13CC(O)C(CCC12)C3 (some centres undefined) | 2.2 | 11.9 µmol/g | 1.7 | 1.52 uM min-1 (mg of protein)-1 | – | 12.8 µM/g | – | – | – | – | – |
| 2.1 | 4.3 | 0.29 | 3 | 7.3 | 1 | 1.4 | 2.21 | C[C@@]12C=Cc3occc3C1CC[C@@]13CC(CCC12)C(O)(CO)C3 (some centres undefined) | 2.1 | – | 1.5 | – | – | 13 µM/g | – | 13.1 µmol/g | – | – | – |
| 1.2 | 2.85 | 0.29 | 1.7 | 5.7 | 1.1 | 0.88 | 2.06 | C[C@@]12CCc3occc3C1CC[C@]13CC(=O)C(CCC12)C3 (some centres undefined) | 1.9 | – | 1.8 | – | – | 13.3 µM/g | – | 10.3 µmol/g | – | – | – |
| – | 1.22 | – | 1.04 | 1.1 | – | – | – | C[C@@]12CCC3=C(CCO3)C1CC[C@@]13CC(CCC12)[C@@](O)(CO)C3 (some centres undefined) | 1.1 | – | 1.18 | – | – | 11.9 µM/g | 0.42 uM min-1 (mg of protein)-1 | 6.5 µmol/g | – | – | – |
| 1.1 | 2.24 | 0.29 | 1.3 | 5.1 | 1.1 | 0.83 | 1.83 | CC(=O)OC1C[C@@]23CCC4c5ccoc5CC[C@@]4(C)C2CCC1C3 (some centres undefined) | 1.5 | – | 1.8 | – | – | 13.3 µM/g | – | 8.3 µmol/g | – | – | – |
| 1.5 | 3.57 | 0.23 | 2.5 | 5.7 | 0.8 | 1.01 | 1.72 | C[C@@]12C=Cc3occc3C1CC[C@]13CC(O)C(CCC12)C3 (some centres undefined) | 1.7 | 10.9 µmol/g | 1.1 | – | 9.5 µM/g | – | – | – | – | – | – |
| – | 1.27 | – | 1.08 | 1 | – | – | – | CC(=O)OC[C@@]1(O)C[C@@]23CCC4C5=C(CC[C@@]4(C)C2CCC1C3)OCC5 (some centres undefined) | 1.2 | – | 1.55 | – | – | 15.6 µM/g | 0.41 uM min-1 (mg of protein)-1 | 7.1 µmol/g | – | – | – |
| 1.1 | 2.62 | 0.33 | 1.6 | 2.6 | 1.3 | 0.85 | – | C[C@@]12CCc3occc3C1CC[C@]13CCC(CCC12)C3 (some centres undefined) | 1.6 | 8.4 µmol/g | 1.7 | 0.95 uM min-1 (mg of protein)-1 | – | 13 µM/g | – | – | – | – | – |
| – | 1.48 | – | 1.25 | 1.4 | – | – | – | C[C@@]12CC[C@@H]3OCC[C@@H]3C1CC[C@@]13CC(CCC12)[C@@](O)(CO)C3 (some centres undefined) | 1.2 | 7.4 µmol/g | 1.44 | – | 14.5 µM/g | – | – | – | 0.54 uM min-1 (mg of protein)-1 | – | – |
| 1.4 | 3.68 | 0.3 | 2.6 | 6.9 | 1 | 0.94 | 2.06 | CC(=O)OC1C[C@@]23CCC4c5ccoc5C=C[C@@]4(C)C2CCC1C3 (some centres undefined) | 1.7 | 10.8 µmol/g | 1.1 | – | 10.1 µM/g | – | – | – | – | – | – |
| 1.2 | 3.35 | 0.26 | 2 | 3.8 | 1 | 0.91 | 1.36 | C[C@@]12CCc3occc3C1CC[C@@]13CC(CCC12)C(O)(CO)C3 (some centres undefined) | 1.5 | – | 2 | – | – | 14.9 µM/g | – | 7.9 µmol/g | – | – | – |
| – | 1.25 | – | 1.06 | 1 | – | – | – | CC(=O)OC[C@@]1(O)C[C@@]23CCC4[C@H]5CCO[C@H]5CC[C@@]4(C)C2CCC1C3 (some centres undefined) | 1.4 | – | 1.42 | – | – | – | 0.41 uM min-1 (mg of protein)-1 | – | – | 8.2 µM/g | 14.3 µM/g |
| 1.6 | 3.67 | 0.28 | 2.6 | 6.1 | 1 | 1.05 | 1.84 | C[C@@]12C=Cc3occc3C1CC[C@]13CC(=O)C(CCC12)C3 (some centres undefined) | 1.6 | – | 1.3 | – | – | 11.8 µM/g | – | 10.4 µmol/g | – | – | – |
